# Source: PubChem
# TAAR1 agonist – human TAAR1 agonism; Q96RJ0; CHO RD-HGA16 TAAR1, Fluo-8 calcium fluorescence; vehicle wells 0%, saturating PEA agonist 100%; activation, % at 3 µM; 0.99% of 360,000 active;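 active = activation above the mean activation of all test compounds in the run plus 3 SD, cut at about 38% in these data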
#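 Test system: RD-HGA16 (CHO) cells co-expressing Gα16 and hTAAR1; dosing: one-point dosing at 3 µM (nominal); timing: 17-24 h seeding, 75 min 37 °C dye, 30 min RT; signal: kinetic Fluo-8 calcium fluorescence; read-out basis: % activation relative to PEA EC100 response; controls: DMSO and PEA EC100; replicates: n 1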
# TAAR1 antag – antagonists of human TAAR1; CHO RD-HGA16 TAAR1, Fluo-8 calcium fluorescence, antagonist; inhibition, % at 3 µM; 1.5% of 360,000 active; AID 624466;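 active = inhibition above a per-plate cutoff, the mean inhibition of test compounds on that plate plus 3 SD, cut at about 49% in these data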;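 also: 0% = DMSO plus EC80 beta-PEA response and 100% = DMSO alone without agonist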
#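 System: CHO RD-HGA16 cells bearing hTAAR1. Reagent: EC80 β-phenethylamine stimulus. Schedule: seeding 17-24 h prior, 75-min 37 °C, 30-min RT dye loading. Signal: Fluo-8 intracellular calcium dye fluorescence, real-time kinetic reads. Read-out: % inhibition from peak post-agonist over basal fluorescence ratio. Benchmarks: vehicle wells and EC80 agonist wells. Replicates: n of 1.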
# OX1R antag-1 – blocks the human orexin 1 receptor. O43613. CHO/OX1R cells, Fluo-8 calcium fluorescence, orexin A. inhibition, % at 5 µM. 0.43% of 330,000 active;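 active = inhibition above its plate's threshold, mean inhibition of all tested compounds on the plate plus 3 SD, cut at about 37% in these data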;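 also: 0% = orexin A challenge wells and 100% = SB-334867-A antagonist wells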
# Target sequence (O43613 whole entry, looked up): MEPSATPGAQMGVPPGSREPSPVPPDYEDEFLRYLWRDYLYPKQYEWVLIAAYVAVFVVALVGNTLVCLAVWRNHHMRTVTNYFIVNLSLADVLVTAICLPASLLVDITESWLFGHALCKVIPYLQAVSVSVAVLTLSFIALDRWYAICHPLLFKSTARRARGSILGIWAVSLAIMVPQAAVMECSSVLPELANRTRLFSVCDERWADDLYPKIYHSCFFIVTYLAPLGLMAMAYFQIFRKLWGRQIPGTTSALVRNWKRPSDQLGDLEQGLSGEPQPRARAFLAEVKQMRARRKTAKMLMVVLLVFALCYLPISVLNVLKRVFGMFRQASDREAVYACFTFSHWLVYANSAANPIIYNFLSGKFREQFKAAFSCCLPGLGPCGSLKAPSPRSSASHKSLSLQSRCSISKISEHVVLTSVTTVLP
# CHO parental Ca – counter-screen: ATP calcium response change in parental CHO cells; parental CHO-K1, ATP-induced calcium, Fluo-8 fluorescence; inhibition, % at 5.6 µM; 0.63% of 330,000 active; AID 463079;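 active = inhibition above that plate's mean sample inhibition plus 3 SD, cut at about 26% in these data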;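 also: 0% = ATP-challenged DMSO wells and 100% = DMSO wells without ATP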
#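 test system = CHO parental line | reagent = ATP stimulus | measured by = intracellular calcium via Fluo-8 no-wash fluorescent dye | control set = ATP and no-ATP DMSO wells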
# GalR3 antag – blocks the human galanin receptor 3. 0.44% of 360,000 active. O60755. inhibition, % at 3 µM. AID 651719. HEK293 GalR3-CNG cAMP membrane potential fluorescence; galR3 body fused to GalR1 C-terminus;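 active = inhibition above the screen-wide average plus 3 SD, cut at about 13% in these data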;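 also: forskolin and galanin both at EC90 stimulate the cells; cAMP rise reported by CNG channel membrane potential dye signal; 0% = forskolin plus galanin with DMSO and 100% = forskolin alone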
# Target sequence (O60755 1-299 limits assumed): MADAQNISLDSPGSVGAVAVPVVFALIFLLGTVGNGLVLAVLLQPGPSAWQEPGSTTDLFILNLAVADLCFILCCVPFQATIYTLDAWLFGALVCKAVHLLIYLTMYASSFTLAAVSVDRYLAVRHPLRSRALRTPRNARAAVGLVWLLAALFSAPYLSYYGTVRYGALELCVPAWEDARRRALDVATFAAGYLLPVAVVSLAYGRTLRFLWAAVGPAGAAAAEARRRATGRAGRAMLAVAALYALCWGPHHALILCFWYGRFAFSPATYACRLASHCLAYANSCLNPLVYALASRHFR
# OX1R antag-2 – OX1R (human) antagonism | O43613 | OX1R-expressing cells, FRET antagonist read-out | inhibition, % at 6.6 µM | 1.8% of 330,000 active; in the data active = inhibition mostly above about 38%, no sharp cut-off; inactive = mostly below about 40%;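 also: 0% = agonist challenge alone and 100% = reference antagonist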
# OX1R Fluo8 conf – OX1R (human) antagonism, confirmed | 38% of 1,100 active | inhibition, % at 5 µM | CHO/OX1R cells, orexin A calcium Fluo-8 fluorescence | shares compounds with OX1R antag-1; in the data active = inhibition above about 29%;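 also: 0% = agonist challenge alone and 100% = reference antagonist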
# CHO Ca counter – counter-screen for OX1R antagonists: effect in parental CHO cells. 9.3% of 1,100 active. shares compounds with OX1R antag-1. inhibition, % at 5.6 µM. parental CHO-K1, ATP-induced calcium, Fluo-8 fluorescence;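 active = inhibition above a per-plate limit, the mean inhibition of that plate's test compounds plus 3 SD, cut at about 25% in these data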;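 also: 0% = ATP challenge with DMSO and 100% = DMSO without ATP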
# OX1R HTRF conf – OX1R (human) antagonism, HTRF confirmed. AID 492964. shares compounds with OX1R antag-2. 49% of 1,800 active. inhibition, % at 6.6 µM. OX1R-expressing cells, HTRF antagonist assay; in the data active = inhibition above about 55%;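 also: CHO cells expressing OX1R stimulated with orexin A at about EC80; 0% = agonist challenge alone and 100% = reference antagonist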
# CHO-K1 HTRF – counter-screen for OX1R antagonists: effect in parental CHO-K1 cells; shares compounds with OX1R antag-2; HTRF counterscreen; inhibition, % at 6.6 µM; 48% of 1,800 active; AID 493232; in the data active = inhibition above about 17%;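 also: 0% = agonist challenge with vehicle and 100% = vehicle alone without agonist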
# nonsel antag count – counter-screen for TAAR1 antagonists: nonselective antagonists; counterscreen cell line, calcium fluorescence, antagonist mode; shares compounds with TAAR1 antag; inhibition, % at 3 µM; 77% of 2,400 active; in the data active = inhibition above about 22%;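 also: CHO-Ga16 host cells stimulated with ATP at an EC80 level; 0% = agonist EC80 plus vehicle and 100% = vehicle without agonist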
# TAAR1 antag conf – human TAAR1 antagonism, confirmed | inhibition, % at 3 µM | 40% of 2,400 active | TAAR1-expressing cells, fluorescence antagonist read-out | shares compounds with TAAR1 antag; in the data active = inhibition above about 49%;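 also: CHO-Ga16 host cells challenged with agonist PEA near its EC80; 0% = agonist at EC80 plus vehicle and 100% = vehicle with no agonist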
# Ga16 ag counter – nonselective Ga16 agonism, counter-screen; Ga16-expressing cells, calcium fluorescence, agonist counterscreen; AID 651953; activation, % at 3 µM; shares compounds with TAAR1 antag; 18% of 2,400 active; in the data active = activation above about 12%;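 also: 0% = vehicle wells and 100% = saturating stimulus response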
# TAAR1 ag counter – activates human TAAR1 in antagonist counter-screen | shares compounds with TAAR1 antag | hTAAR1 cell line, fluorescence activation, agonist mode | activation, % at 3 µM | 2% of 2,400 active; in the data active = activation above about 37%;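 also: CHO cells stably expressing TAAR1 with calcium dye readout; 0% = DMSO vehicle and 100% = full agonist response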
# * hit, by the source's call; x = not tested or not shown. An excerpt weighted towards active compounds, which were near 4.3% of everything screened.
SMILES,TAAR1 agonist,TAAR1 antag,OX1R antag-1,CHO parental Ca,GalR3 antag,OX1R antag-2,OX1R Fluo8 conf,CHO Ca counter,OX1R HTRF conf,CHO-K1 HTRF,others
Cc1cccc(NC(=O)NNC(=O)c2cc(-c3ccccc3Cl)nc3ccccc23)c1,x,x,44*,-18,x,83*,38*,6,92*,4,
Cn1c2ccc(Cl)cc2c2nc3ccccc3nc21,-2,24,31,-14,3,91*,40*,-9,92*,-1,
Cc1nn(-c2ccccc2)c2nc(N)c(C#N)c(-c3ccc(O)c(O)c3)c12,8,51*,36,3,-2,9,34*,6,x,x,
Nc1c(C(=O)c2ccc(Br)s2)oc2ccccc12,7,-23,27,-24,-5,77*,15,-2,57*,5,
Cc1cc(Nc2cccc(F)c2)cc(=O)n1-c1cccc(F)c1,-2,-2,x,x,-8,x,x,x,x,x,
NC(Cc1ccc(C(F)(F)F)cc1)c1csc(NC(=O)Nc2ccccc2Cc2ccccc2)n1 (stereo not drawn),21,33,x,x,-4,x,x,x,x,x,
COc1cc(/C=N/NC(=O)c2ccc3c(c2)OCCO3)cc(Br)c1O,22,-14,-4,-6,3,23,x,x,x,x,
CCOC(=O)N1CCN(C(=O)CSc2ccc(-c3ccccc3)nn2)CC1,2,-4,26,-10,-3,92*,27,3,82*,-2,
Cc1ccccc1-n1nnnc1SCc1csc(-c2ccccc2)n1,16,70*,31,6,-6,53,19,-14,x,x,nonsel antag count=28*;TAAR1 antag conf=43;Ga16 ag counter=7;TAAR1 ag counter=7
CC(C)C(=O)N1CCN(c2ccc(NC(=O)COc3ccccc3[N+](=O)[O-])cc2)CC1,31,73*,28,8,0,51,27,4,x,x,nonsel antag count=55*;TAAR1 antag conf=76*;Ga16 ag counter=20*;TAAR1 ag counter=21
COCCOC(=O)c1c(C)nc(SCC(=O)Nc2ccc(OC)cc2)c(C#N)c1-c1ccco1,4,-6,-21,-12,9,11,x,x,x,x,
C=CCn1c(NCCc2ccccc2)nc2c1c(=O)n(C)c(=O)n2C,12,12,31,12,-4,16,10,13,x,x,
COc1ccc(OCC(=O)NNC(=S)NC(=O)C2CC2)cc1,2,-5,x,x,-2,x,x,x,x,x,
O=C(CN1c2ccccc2S(=O)(=O)c2ccccc21)NCc1ccc(F)cc1,3,10,24,-6,-9,19,3,-8,x,x,
COc1cc(CN2CC(=O)N(c3ccccc3Cl)C2=S)cc(OC)c1OC,25,75*,39,1,-9,39,68*,1,x,x,nonsel antag count=49*;TAAR1 antag conf=66*;Ga16 ag counter=14*;TAAR1 ag counter=18
Cc1ccc(SCc2c(C(=O)N/N=C/c3ccc4c(c3)OCO4)nnn2-c2nonc2N)cc1,0,1,34,-14,-7,60*,12,14,82*,7,
CN(C)c1ccc(/C=C/c2ccc3ccccc3n2)cc1,x,x,62*,14,x,75*,52*,15,80*,8,
Cc1cc2nc3c(=O)[nH]c(=S)[nH]c3nc2cc1NC(=O)C(F)(F)F,11,-4,29,20,-9,49*,7,4,47,88*,
O=C(C1CCN(S(=O)(=O)c2ccccc2F)CC1)N1CCCC1,3,3,x,x,0,x,x,x,x,x,
Cn1c(N)c(C(=O)N/N=C/c2ccccc2)sc1=S,-1,-4,91*,-8,0,93*,73*,6,95*,17*,
COc1ccccc1N(CC(=O)NCCSCc1cccc(C)c1)S(=O)(=O)c1ccccc1,3,80*,32,3,-2,70*,41*,-15,78*,-2,
COc1ccc(NC(=O)c2cccc(N3C(=O)C4C5C=CC(C6CC56)C4C3=O)c2)c(OC)c1 (stereo not drawn),13,30,-15,-17,-3,12,x,x,x,x,
COc1ccc(-n2c(=O)c3c4c(sc3n(CC(=O)NCC3CCCO3)c2=O)CN(C(C)=O)CC4)cc1OC (stereo not drawn),5,-17,x,x,-5,x,x,x,x,x,
C=CCNc1nc(N(c2ccccc2)c2ccccc2)nc(-n2ccnc2)n1,37,95*,19,3,-9,10,88*,13,x,x,nonsel antag count=47*;TAAR1 antag conf=84*;Ga16 ag counter=10;TAAR1 ag counter=18
COc1cccc(CN2CCC2(C)C(=O)Nc2cccc(Oc3ccccc3)c2)c1OC (stereo not drawn),1,-2,x,x,-10,x,x,x,x,x,
SMILES,TAAR1 agonist,TAAR1 antag,OX1R antag-1,CHO parental Ca,GalR3 antag,OX1R antag-2,OX1R Fluo8 conf,CHO Ca counter,OX1R HTRF conf,CHO-K1 HTRF,others
CCOC(=O)C1=C(COC(=O)c2ccc3ccccc3c2O)NC(=O)NC1C (stereo not drawn),8,-4,101*,-18,4,104*,100*,-28,91*,-22,
CCOC(=O)c1ccc(Nc2cnc3ccccc3n2)cc1,0,-29,46*,-7,1,62*,23,-5,50,0,
COc1ccc(OC)c(NC(=O)c2cc(OC(C)=O)cc(C(=O)Nc3cc(OC)ccc3OC)c2)c1,6,48,39,-10,-8,85*,54*,-2,85*,5,
CCNS(=O)(=O)c1ccc(CCC(=O)N2CCN(c3ccccc3F)CC2)cc1,1,-9,-11,-16,-1,7,x,x,x,x,
COc1cc(S(=O)(=O)NCC2(N3CCCCC3)CCCCC2)ccc1NC(C)=O,0,1,x,x,-4,x,x,x,x,x,
Cc1cccc(C)c1NC(=O)CNC(=O)c1cccc(S(=O)(=O)NCc2cccs2)c1,12,-2,4,-25,-7,5,x,x,x,x,
CCN(CC)c1ccc(NC(=O)Cn2c(C(C)NC(=O)c3ccccc3)nc3ccccc32)cc1 (stereo not drawn),6,3,54*,-1,-2,93*,61*,-13,88*,3,
